Most compounds without a hit are left out; they make up all but 2.5% or so of the library.
PglD inh = blocks C. jejuni PglD acetyltransferase activity | inhibition, % at 12.5 µM | hit rate 0.098% among 360,000 | purified PglD enzyme, DTNB colorimetric CoA detection; in the data active means inhibition above about 16%, passing the limit was not always enough
ERAP1 HTS inh = blocks human ERAP1 aminopeptidase activity | recombinant ERAP1, Leu-AMC fluorescence, 60 min | AID 652197 | Q9NZ08 | hit rate 0.15% among 340,000 | inhibition, % at 10.7 µM;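 active means mean replicate inhibition of at least 30%, or all replicates individually reaching that 30% level; inactive means mean below 30% and not every replicate reaching it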;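 further: 0% = neutral control wells and 100% = L-leucinethiol positive control wells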
E-selectin induc = E-selectin induction on HUVECs. hit rate 0.37% among 260,000. AID 686992. HUVEC E-selectin immunofluorescence imaging; normalized: neutral wells 0, TNF-alpha wells 100. activation, % at 7.58 µM. P16581;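 active means mean E-selectin-positive cell signal at least 10% of the positive control, reached in at least 60% of replicates, without over 20% cell loss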
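Test system: HUVEC | Signal: Immunofluorescence imaging | Read-out: Percent E-selectin-positive cells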
SIRT5 block = blocks human SIRT5 desuccinylation of peptide | Purified SirT5, succinyl-peptide AMC, trypsin-coupled fluorescence | hit rate 1.1% among 330,000 | inhibition, % at 15 µM | AID 652115; in the data active means inhibition above about 15%
Target sequence (Q9NXA8 whole entry, looked up): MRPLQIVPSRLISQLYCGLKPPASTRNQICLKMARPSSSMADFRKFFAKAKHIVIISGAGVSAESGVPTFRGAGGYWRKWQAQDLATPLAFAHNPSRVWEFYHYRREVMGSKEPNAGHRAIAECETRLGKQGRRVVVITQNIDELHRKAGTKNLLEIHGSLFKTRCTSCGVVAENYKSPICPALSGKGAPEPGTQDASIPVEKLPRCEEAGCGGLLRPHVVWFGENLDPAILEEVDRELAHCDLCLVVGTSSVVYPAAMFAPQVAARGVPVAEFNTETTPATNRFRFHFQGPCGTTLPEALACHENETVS
DENV2 CPE rescue = DENV2-induced cell death inhibition; DENV2-infected cells, cytopathic effect rescue, plate reader; CPE inhibition, % at 9.99 µM; hit rate 1.7% among 350,000; AID 651640; in the data active means CPE inhibition above about 20%, passing the limit was not always enough; tested in BHK-21 cells;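 further: 0% = median of neutral control wells and 100% = median of positive control wells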
* = called active by the depositor; · = no result shown.

SMILES	PglD inh	ERAP1 HTS inh	E-selectin induc	SIRT5 block	DENV2 CPE rescue
C[C@@H]1CN([C@@H](C)CO)S(=O)(=O)c2ccc(-c3cncnc3)cc2O[C@@H]1CN(C)C	1	2	0	-3	-5
Cc1ccccc1S(=O)(=O)N1CC(=O)N2[C@H](CO)[C@@H](c3ccc(C#CCN(C)C)cc3)[C@H]2C1	·	1	0	3	43*
CCN(CC)CCCNC(CC(=O)Nc1cccc([N+](=O)[O-])c1)C(=O)O (stereo unspecified)	-2	-3	·	-2	30*
Oc1c(Br)cc(Br)c(/C=N/n2c(-c3ccccc3)n[nH]c2=S)c1Br	-3	0	0	6	-6
COc1ccc(CN2C[C@H](C)[C@H](OC)CN(C)C(=O)c3cc(NC(=O)c4nc5ccccc5s4)ccc3OC[C@@H]2C)cc1	0	0	0	·	22*
C[C@H](CO)N1C[C@H](C)[C@@H](CN(C)S(=O)(=O)c2ccccc2)Oc2ncc(C#CC3CCCCC3)cc2C1=O	-1	0	0	15	-2
Cc1cnc(CNC(=O)C2CCC(=O)N(Cc3ccc(Cl)cc3)C2)[nH]1 (stereo unspecified)	-4	-6	-1	-5	72*
Cc1ccc(S(=O)(=O)N(C)C[C@H]2OCCCC[C@@H](C)Oc3ccc(NS(=O)(=O)c4ccccc4)cc3C(=O)N([C@@H](C)CO)C[C@@H]2C)cc1	4	3	6	19*	6
C=C1CCN([C@@H](Cc2ccccc2)C(=O)O)S(=O)(=O)c2ccccc21	-2	2	0	·	-25
COc1cccc(S(=O)(=O)N2C[C@@H](O)COC[C@@H]3O[C@@H](CC(=O)N4CCCCC4)CC[C@H]32)c1	-23	-4	0	-1	29*
CO[C@H]1CN(C)C(=O)c2cc(NC(=O)c3ccc(-c4ccccc4)cc3)ccc2OC[C@@H](C)NC[C@@H]1C	0	-2	0	103*	2
COc1cccc(NC(=O)N(C)C[C@@H]2Oc3cc(/C=C/c4ccccc4)ccc3S(=O)(=O)N([C@@H](C)CO)C[C@H]2C)c1	6	0	0	102*	2
COc1ccc(C(CNC(=O)COc2cc(C)ccc2Cl)N2CCCCC2)cc1 (stereo unspecified)	·	3	·	0	37*
CO[C@@H]1CN(C)C(=O)c2cc(NC(=O)c3ccc(-c4ccccc4)cc3)ccc2OC[C@H](C)NC[C@H]1C	0	1	0	-3	-10
COc1cc(-c2cc(N3C(=O)Nc4ccccc4N3O)n[nH]2)cc(OC)c1OC	-2	·	·	·	·
C[C@H]1CN([C@@H](C)CO)S(=O)(=O)c2ccc(C#CC3CCCC3)cc2O[C@H]1CN(C)C(=O)Cc1ccccc1	-1	0	0	17*	-2
COc1ccc(-c2nnc3ccc(SCC(N)=O)nn23)cc1OC	-5	·	·	·	·
C[C@@H](O)C#Cc1ccc2c(c1)O[C@H](CN(C)Cc1ccccc1)[C@@H](C)CN([C@@H](C)CO)S2(=O)=O	0	-4	0	3	-2
Cc1cc(C)nc(SCNC(=O)c2ccc(F)cc2)n1	-1	5	·	-2	·
CCCNC(=O)C[C@@H]1C[C@H]2c3cc(NC(=O)CN(C)C)ccc3O[C@H]2[C@@H](CO)O1	0	·	-1	·	65*
COC(=O)CSc1nc(C)c(C(=O)Nc2ccccc2C)c(-c2ccc(Cl)cc2)c1C#N	·	·	0	·	·
CCn1cc(C(=O)O)c(=O)c2cnc(N3CCN(C(=S)Nc4ccccc4Cl)CC3)nc21	1	·	3	16*	-8
Cc1ccc(S(=O)(=O)N2C3CCCCC3O[C@H]2CC(=O)c2cccs2)cc1 (stereo partly specified)	·	0	0	-1	48*
C[C@@H]1CCCCO[C@H](CN(C)Cc2ccccc2)[C@H](C)CN([C@@H](C)CO)C(=O)c2cc(NC(=O)c3ccccc3)ccc2O1	1	·	·	·	27*
N#C[C@@H]1[C@@H](c2ccccc2C2=CCCCC2)[C@@H](CO)N1C(=O)NC1CCCC1	·	1	0	5	8
SMILES	PglD inh	ERAP1 HTS inh	E-selectin induc	SIRT5 block	DENV2 CPE rescue
COc1cccc(C2c3[nH]c4ccccc4c3C[C@H]3C(=O)N(c4ccccc4C(=O)N4CCC(C(=O)O)CC4)C(=O)N23)c1 (stereo partly specified)	-2	5	·	-1	83*
C[C@H](CO)N1C[C@H](C)[C@@H](CN(C)C(=O)C2CCC2)Oc2ncc(C#CCc3ccccc3)cc2C1=O	-3	1	0	-3	60*
CC(C)Cn1c(N)c(C(=O)COC(=O)c2cc(-c3ccco3)nc3ccccc23)c(=O)n(C)c1=O	3	3	0	·	9
CO[C@H]1CN(C)C(=O)c2cc(NC(=O)CC(F)(F)F)ccc2OC[C@H](C)N(C(C)=O)C[C@@H]1C	·	2	0	16*	-6
C[C@H]1CN([C@@H](C)CO)C(=O)Cc2cc(NC(=O)Nc3ccccc3)ccc2O[C@H]1CN(C)S(=O)(=O)c1cccs1	-1	-5	0	9	33*
CN1OC[C@@H]2CN(C(=O)c3cccc4ccccc34)[C@H](c3ccccc3Br)C[C@@H]21	0	·	-2	-2	4
COC(=O)C1=C(C)N(Cc2ccccc2)C(=NCc2ccccc2)N[C@H]1c1ccccc1	-1	1	0	·	·
CC(C)CC#Cc1ccc([C@@H]2[C@H]3CN(S(=O)(=O)c4ccccc4)CC(=O)N3[C@H]2CO)cc1	·	-1	0	-2	-12
O=C(NCc1ccc(Cl)nc1)c1csc([C@@H]2C[C@H](O)[C@@H](CO)O2)n1	-4	0	0	·	-4
COCC(=O)N1[C@@H]2Cn3c(ccc(/C=C/c4ccccc4)c3=O)[C@H]1[C@@H](C(=O)N1CCCCC1)[C@@H]2CO	-3	-1	1	-118	-6
COc1ccccc1C(=O)N=Nc1c(O)[nH]c2ccc([N+](=O)[O-])cc12	·	0	·	3	14
C[C@@H]1CN([C@@H](C)CO)C(=O)c2cccc(NC(=O)c3cnccn3)c2O[C@H]1CN(C)S(C)(=O)=O	-3	1	-2	1	9
CN(C)C(=O)[C@H]1[C@H](CO)[C@H]2Cn3c(ccc(-c4cccc(F)c4)c3=O)[C@H]2N1C(=O)c1cnccn1	-1	3	0	0	30*
CN1CCCCN2[C@H](CO)[C@H](c3ccc(/C=C/c4ccccc4)cc3)[C@H]2C1	-6	2	0	-1	-32
C[C@@H]1CN([C@H](C)CO)C(=O)c2cc(NS(=O)(=O)c3cn(C)cn3)ccc2O[C@H]1CN(C)Cc1ccncc1	6	-2	92*	-1	-3
O=C(CSc1nc2ccccc2[nH]1)NCCc1ccc(Cl)cc1	9	·	0	·	·
O=C(N/N=C\c1ccc(F)cc1)c1ccc(Cn2cc(Br)c([N+](=O)[O-])n2)o1	3	1	·	-4	-6
COC(=O)c1c(CC[C@@H](CO)NC(=O)N[C@H](Cc2ccccc2)Cn2cc(-c3ccccn3)nn2)oc(C(C)=O)c1C(=O)OC	3	1	·	-11	31*
CCOC(=O)N1CCC(NC(=O)C2CCCN(S(=O)(=O)c3cccnc3)C2)CC1 (stereo unspecified)	-1	3	0	-6	11
C[C@H](NC(=O)C[C@H]1CC[C@H]2[C@@H](COC[C@H](O)CN2C(=O)Nc2ccccc2)O1)c1ccccc1	0	43*	0	3	-11
CC(=O)N1[C@H](CO)[C@@H](c2ccccc2)C12CN(C(=O)Cc1ccccc1)C2	·	5	0	0	8
CC(=O)Nc1ccc(S(=O)(=O)NNc2cccc(C)c2)cc1	-2	27	57*	-1	-3
Cc1ccc(S(=O)(=O)NNC(=O)c2ccc(F)cc2)cc1	-1	0	·	1	7

Source: PubChem (Broad Institute)
